Results of several laboratories.
Lines come from different studies, so protocols differ.
Target: Serine/threonine-protein kinase 36 (STK36, Homo sapiens, UniProt Q9NRP7)
Sequence (Q9NRP7 1-1315, as in one of the studies): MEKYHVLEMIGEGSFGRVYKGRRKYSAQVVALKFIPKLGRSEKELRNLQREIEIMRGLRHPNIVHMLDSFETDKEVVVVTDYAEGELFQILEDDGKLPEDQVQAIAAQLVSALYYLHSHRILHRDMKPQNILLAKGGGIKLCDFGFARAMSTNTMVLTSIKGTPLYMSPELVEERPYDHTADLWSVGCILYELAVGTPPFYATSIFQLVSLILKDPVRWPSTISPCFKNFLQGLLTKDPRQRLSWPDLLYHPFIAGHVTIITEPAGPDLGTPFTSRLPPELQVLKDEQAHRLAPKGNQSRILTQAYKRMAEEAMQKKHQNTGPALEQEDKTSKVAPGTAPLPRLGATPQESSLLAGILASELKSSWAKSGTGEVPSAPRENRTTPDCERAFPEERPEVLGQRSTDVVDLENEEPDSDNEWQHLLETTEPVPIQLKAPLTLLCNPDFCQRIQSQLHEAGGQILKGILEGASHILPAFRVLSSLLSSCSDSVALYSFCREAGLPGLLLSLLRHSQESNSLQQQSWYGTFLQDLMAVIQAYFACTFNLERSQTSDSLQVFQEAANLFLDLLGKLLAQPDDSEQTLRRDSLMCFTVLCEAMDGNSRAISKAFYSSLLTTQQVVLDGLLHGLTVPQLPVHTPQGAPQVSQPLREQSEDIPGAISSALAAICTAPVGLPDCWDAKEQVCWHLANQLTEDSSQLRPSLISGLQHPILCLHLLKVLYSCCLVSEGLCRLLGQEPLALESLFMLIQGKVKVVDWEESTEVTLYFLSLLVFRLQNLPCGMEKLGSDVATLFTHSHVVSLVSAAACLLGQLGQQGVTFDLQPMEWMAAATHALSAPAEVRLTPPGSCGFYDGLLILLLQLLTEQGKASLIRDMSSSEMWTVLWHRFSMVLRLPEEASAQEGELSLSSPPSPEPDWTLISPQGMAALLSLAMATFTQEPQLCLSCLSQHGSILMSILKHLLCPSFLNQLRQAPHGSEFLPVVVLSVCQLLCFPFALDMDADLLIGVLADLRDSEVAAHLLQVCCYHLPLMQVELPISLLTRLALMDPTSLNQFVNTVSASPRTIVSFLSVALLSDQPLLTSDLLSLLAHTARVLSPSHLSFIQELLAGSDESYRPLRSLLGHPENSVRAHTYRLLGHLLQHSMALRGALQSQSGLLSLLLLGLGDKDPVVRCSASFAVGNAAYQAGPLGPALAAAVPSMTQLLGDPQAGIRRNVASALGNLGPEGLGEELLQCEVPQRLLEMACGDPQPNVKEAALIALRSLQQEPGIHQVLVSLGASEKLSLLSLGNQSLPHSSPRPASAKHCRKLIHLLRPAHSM

FC(F)(F)Oc1cccc(-c2cnc3ccc(-c4ccncc4)nn23)c1 — remaining binding (binding, competition with immobilised ligand; 5 µM): 95%
CS(=O)(=O)N1CCCC(NC(=O)[C@H](CCC2CCCCC2)NC(=O)c2ccc(CNc3ncnc4c3nnn4-c3ccccc3)cc2)C1 (stereo partly shown) — remaining binding (cell-free assay, competition with immobilised ligand; 0.1 µM): 97%
N[C@H]1CCN(c2nccc(-c3cnn4ncccc34)n2)C1 — remaining binding (binding; 1 µM): 62%
CNCc1ccccc1-c1csc([C@H](C)Nc2nc(C)nc3cc(OC)c(OC)cc23)c1 — remaining binding (cell-free assay, competition with immobilised ligand; 1 µM): 100%
F[C@@H]1CCN(c2nccc(-c3cnn4ncccc34)n2)C1 — remaining binding (binding; 1 µM): 90%
c1cncc(-c2cccc(Nc3nccc(NC4CCCCC4)n3)c2)c1 — remaining binding (binding, competition with immobilised ligand; 10 µM): 49%
COc1cnc(Nc2cccc(S(N)(=O)=O)c2)nc1N1CCN(c2ccccc2)C(=O)C1 — remaining binding (binding, competition with immobilised ligand; 1 µM): 100%
COc1ccnn2ncc(-c3ccnc(N(C)C)n3)c12 — remaining binding (binding; 1 µM): 81%
O=C(c1ccc(Nc2nccc(-c3cc4ccccc4s3)n2)cc1)N1CCC(N2CCCC2)CC1 — remaining binding (binding, competition with immobilised ligand; 1 µM): 11%
COc1ncc2cc3ccccc3nc2c1C#N — remaining binding (cell-free assay, competition with immobilised ligand; 5 µM): 88%
O=C(Nc1c[nH]nc1C(=O)NC1CCNCC1)c1cc(F)cc(F)c1 — remaining binding (binding, competition with immobilised ligand; 1 µM): 100%
CN(CCCC(F)(F)F)c1nccc(-c2cnn3ncccc23)n1 — remaining binding (binding; 1 µM): 92%
CN1CCN(c2cnc3c(C4CCN(C(=O)c5ccc(OC(F)(F)F)cc5N)CC4)ncnc3c2)CC1 — remaining binding (cell-free assay, competition with immobilised ligand; 1 µM): 75%
C=CC(=O)N1CCC(C(=O)NCC(=O)N2CCN(c3nc(-c4cnc(N)nc4C(F)F)nc(N4CCOCC4)n3)CC2)CC1 — remaining binding (binding, competition with immobilised ligand; 1 µM): 95%
O=C(NCCCN1CCOCC1)c1ccc(Nc2ncc(Cl)c(-c3ccc(Cl)s3)n2)cc1 — remaining binding (binding, competition with immobilised ligand; 1 µM): 6.2%
CCC(=O)N[C@@H]1CC[C@H](C(=O)N(C)c2ccc(-c3nc4ccccc4o3)cc2)C1 — remaining binding (cell-free assay, competition with immobilised ligand; 1 µM): 82%
C[C@@H]1CCN(c2nccc(-c3cnn4ncccc34)n2)C1 — remaining binding (binding; 1 µM): 87%
c1ccc(N2CCN(Cc3nc4ccccc4[nH]3)CC2)nc1 — remaining binding (binding, competition with immobilised ligand; 1 µM): 84%
CN(C)c1nccc(-c2cnn3ncccc23)n1 — remaining binding (binding; 1 µM): 100%
Cc1nc(N2CC[C@@H](O)C2)ncc1-c1cc(C(F)(F)F)cc2[nH]ncc12 — remaining binding (binding, competition with immobilised ligand; 1 µM): 100%
CN(C)c1nccc(-c2cnc3ncccn23)n1 — remaining binding (binding; 1 µM): 99%
Cc1cnc(Nc2ccc(C(=O)N3CCC(N4CCCC4)CC3)cc2)nc1-c1cc2ccccc2s1 — remaining binding (binding, competition with immobilised ligand; 1 µM): 3.6%
